Assay results from different studies.
Each line is one published result; the experiments were not run side by side.
Target: Serine/threonine-protein kinase MARK2 (MARK2, Homo sapiens, UniProt Q7KZI7)
Read-out: enzyme activity
Action: inhibitor

Structure (SMILES) | technique | tested at | remaining activity
Cc1cnc(NC2CCOCC2)nc1-n1cnc(C(=O)NC(CN)c2cc(F)cc(Cl)c2)c1 (centres unmarked) | radiometric | 1 µM | 45%
Cn1c(=O)n(-c2ccc(C(C)(C)C#N)cc2)c2c3cc(-c4cnc5ccccc5c4)ccc3ncc21 | – | 10 µM | 86%
CC(C)(O)[C@H]1CC[C@H](Nc2ccc3ncc(-c4cccc(C(F)(F)F)c4)n3n2)CC1 | – | 1 µM | 101%
COc1cc(Cl)c(C(=O)N[C@@H](CN[C@H]2CC[C@@H](N)CC2)Cc2ccc(C#N)cc2)cc1-c1ccc(CN[C@H](C)c2ccc(C)cc2)o1 | – | 1 µM | 98%
O=C(Nc1cnn(-c2csc(C(=O)NC3COC3)c2)c1)Nc1c(F)cccc1Cl | – | 5 µM | 90.7%
CN1CCc2cc(Nc3ncc(C4CC4)c(NCCCNC(=O)C4CCC4)n3)ccc2C1 | radiometric | 1 µM | 3%
CC(C)(C)c1nc2c(s1)c1nc(N)ncc1c1ccc(NS(=O)(=O)c3c(F)cccc3F)c(F)c12 | radiometric | 1 µM | 92%
Oc1cccc(-c2nc(N3CCOCC3)c3oc4ncccc4c3n2)c1 | – | 10 µM | 107%
Cc1nn(CC(F)(F)F)cc1Nc1ncc(C2CC2)c(NCCc2c[nH]cn2)n1 | radiometric | 1 µM | 90%
Cc1sc(C(=O)NC2COC2)cc1-n1cc(NC(=O)Nc2c(F)cccc2Cl)cn1 | – | 10 µM | 99.8%
Cc1nn(CC(F)(F)F)cc1Nc1ncc(Br)c(NCCCNC(=O)C2CCC2)n1 | radiometric | 1 µM | 19%
COc1cc(Nc2cnc(C#N)c(O[C@H](C)CN(C)C)n2)ncc1-c1cnn(C)c1 | radiometric | 1 µM | 111%
NS(=O)(=O)c1ccc(CNc2nc(Nc3cccc(NC(=O)N4CCCC4)c3)ncc2Br)cc1 | radiometric | 1 µM | 57%
CCCOc1ccc(OC)c(F)c1C(=O)c1ccc(C(=O)N[C@@H]2CNC[C@H]2NC(=O)c2ccc3[nH]ncc3c2)cc1 | – | 10 µM | 33%
Cc1nn(CC(F)(F)F)cc1Nc1ncc(Br)c(NCc2ccc(S(N)(=O)=O)cc2)n1 | radiometric | 1 µM | 89%
CC(C)(C)c1nc(-c2cccc(NS(=O)(=O)c3c(F)cccc3F)c2F)c(-c2ccnc(N)n2)s1 | radiometric | 1 µM | 94%
CCN(CC)c1ccc(C2=NNC(=O)CC2C)cc1[N+](=O)[O-] (centres unmarked) | – | 10 µM | 90%
